Experimental data from different studies.
Lines come from different studies, so protocols differ.
Target: Serine/threonine-protein kinase MRCK alpha (CDC42BPA, Homo sapiens, UniProt Q5VT25)

SMILES	test	conditions	remaining binding [%]
CN(C)c1ncc(F)c(-c2cnn3ncccc23)n1	binding	1 µM	100
COc1cc(-c2cn(C3CCc4c(F)cccc4N(CC(F)(F)F)C3=O)nn2)ccc1-n1cnc(C)c1 (stereo not shown)	cell-free assay, competition with immobilised ligand	1 µM	100
N[C@H]1CCN(c2nccc(-c3cnn4ncccc34)n2)C1	binding	1 µM	84
O=C(c1ccc(Nc2ncc(Cl)c(-c3ccc(Cl)s3)n2)cc1)N1CCC(N2CCCC2)CC1	binding, competition with immobilised ligand	1 µM	53
CN(C)c1nccc(-c2cnn3ncccc23)n1	binding	1 µM	100
O=C(NCc1ncc(C(F)(F)F)cc1Cl)c1ccc2c(c1)C1(CCS(=O)(=O)CC1)[C@@H](C1CC1)N2S(=O)(=O)c1ccc(F)cc1	cell-free assay, competition with immobilised ligand	1 µM	100
COc1ncc2cc3ccccc3nc2c1C#N	cell-free assay, competition with immobilised ligand	5 µM	100
Cc1cc(-n2nc(Cc3cc(F)cc(C(F)(F)F)c3)nc2C)ccc1C(N)=O	cell-free assay, competition with immobilised ligand	1 µM	100
Nc1ncc2c(n1)-c1c([nH]c3ccc(C#CC4CC4)cc13)CCCC2	binding, competition with immobilised ligand	1 µM	88
CN(CCCC(F)(F)F)c1nccc(-c2cnn3ncccc23)n1	binding	1 µM	100
O=C(c1ccc(Nc2ncc(Cl)c(-c3cc4ccccc4s3)n2)cc1)N1CCC(N2CCCC2)CC1	binding, competition with immobilised ligand	1 µM	14
C[C@@H](c1ccc(-n2cnc3c(N)ncnc32)cc1)N1CCc2nn(C)c(Cc3ccccc3)c2C1=O	binding, competition with immobilised ligand	0.1 µM	91
O=C(NCCCN1CCOCC1)c1ccc(Nc2ncc(Cl)c(-c3ccc(Cl)s3)n2)cc1	binding, competition with immobilised ligand	1 µM	100
c1cncc(-c2cccc(Nc3nccc(NC4CCCCC4)n3)c2)c1	binding, competition with immobilised ligand	10 µM	100
O=C(Nc1cccnn1)N1CCC(=Cc2cccc(Oc3ccc(C(F)(F)F)cn3)c2)CC1	cell-free assay, competition with immobilised ligand	1 µM	95
O=C(NCC1CCOCC1)c1n[nH]cc1NC(=O)c1c(F)cccc1F	binding, competition with immobilised ligand	1 µM	100
C[C@H]1CCN(c2nccc(-c3cnn4ncccc34)n2)C1	binding	1 µM	98
C[C@@]1(Cc2ccc(C#N)cc2)C(=O)N(c2cc(Cl)cc(Cl)c2)c2ncc(C(=O)NC3(c4nc(C5CCC5)no4)CC3)n21	cell-free assay, competition with immobilised ligand	1 µM	100
COc1cnc(Nc2cccc(S(N)(=O)=O)c2)nc1N1CCN(c2ccccc2)CC1	binding, competition with immobilised ligand	1 µM	97
CC1CCCN1c1nccc(-c2cnn3ncccc23)n1 (stereo not shown)	binding	1 µM	100
CNC(=O)[C@@H]1CC[C@@H](n2c(-c3ccc4cnccc4c3)nc3ccc(C(=O)NCc4cccc(C(N)=O)c4)cc32)C1	binding, competition with immobilised ligand	1 µM	100
NS(=O)(=O)c1cc(NC(=O)Cc2ccccc2)ccc1Oc1cccc(Cl)c1	cell-free assay, competition with immobilised ligand	1 µM	91
